Values after ≈ are worked out from the molar mass of the structure shown.
Test system: not listed separately
Assay: Solubility of the compound in PBS buffer at pH 7.4
Format: physicochemical
Details: not given

For `NC1(CNC(=O)O[C@@H]2CCC[C@]3(C2)OOC2(O3)C3CC4CC(C3)CC2C4)CCC1` (stereo not given in full), which solubility kinetic is on record?
The solubility kinetic was 142 µM (≈ 57.7 µg/mL).

Which solubility kinetic does the source give for `CC1(O)CN(C(=O)O[C@@H]2CCC[C@]3(C2)OOC2(O3)C3CC4CC(C3)CC2C4)C1` (stereo not given in full) here?
The solubility kinetic was 71.4 µM (≈ 28.1 µg/mL).

Which solubility kinetic does the source give for `NC1(CNC(=O)O[C@H]2CCC[C@@]3(C2)OOC2(O3)C3CC4CC(C3)CC2C4)CC1` (stereo not given in full) here?
The solubility kinetic was 143 µM (≈ 56.1 µg/mL).

With `O=C(O[C@@H]1CCC[C@]2(C1)OOC1(O2)C2CC3CC(C2)CC1C3)N1CC(O)(C(F)(F)F)C1` (stereo not given in full) as the compound, how does the solubility kinetic read?
The solubility kinetic was 24.8 µM (≈ 11.1 µg/mL).

With `N=S(=O)(CCNC(=O)O[C@H]1CCC[C@@]2(C1)OOC1(O2)C2CC3CC(C2)CC1C3)C1CC1` (stereo not given in full) as the compound, how does the solubility kinetic read?
Its solubility kinetic is 234 µM (≈ 106 µg/mL).

For `NC1CCN(C(=O)O[C@H]2CCC[C@@]3(C2)OOC2(O3)C3CC4CC(C3)CC2C4)CC1` (stereo not given in full), which solubility kinetic is on record?
The solubility kinetic was 118 µM (≈ 48 µg/mL).

With `CC1(O)CN(C(=O)O[C@H]2CCC[C@@]3(C2)OOC2(O3)C3CC4CC(C3)CC2C4)C1` (stereo not given in full) as the compound, how does the solubility kinetic read?
The solubility kinetic was 137 µM (≈ 53.9 µg/mL).

For `NC1(CNC(=O)O[C@@H]2CCC[C@]3(C2)OOC2(O3)C3CC4CC(C3)CC2C4)COC1` (stereo not given in full), which solubility kinetic is on record?
Its solubility kinetic is 122 µM (≈ 49.8 µg/mL).

With `NC1(CNC(=O)O[C@H]2CCC[C@@]3(C2)OOC2(O3)C3CC4CC(C3)CC2C4)CCCC1` (stereo not given in full) as the compound, how does the solubility kinetic read?
The solubility kinetic was 13.4 µM (≈ 5.64 µg/mL).

With `CCC1(O)CN(C(=O)O[C@@H]2CCC[C@]3(C2)OOC2(O3)C3CC4CC(C3)CC2C4)C1` (stereo not given in full) as the compound, how does the solubility kinetic read?
The solubility kinetic was 58.7 µM (≈ 23.9 µg/mL).

For `CS(=N)(=O)C1CN(C(=O)O[C@H]2CCC[C@@]3(C2)OOC2(O3)C3CC4CC(C3)CC2C4)C1` (stereo not given in full), which solubility kinetic is on record?
Its solubility kinetic is 142 µM (≈ 62.6 µg/mL).

Test system: Plasmodium berghei
Assay: Antiplasmodial activity against Plasmodium berghei infected in female Swiss Webster mouse model assessed as survival at 10 mg/kg, po administered once daily for 2 days and measured upto 30 days
Format: functional
Details: time 30 day
In short: (§1)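 Female Swiss Webster mice (~20 g) infected ip with 10^6 P. berghei-infected erythrocytes from a donor mouse. Dosing by oral gavage once daily for 1–2 days starting 1 h post-inoculation, in 10% DMSO/50% PEG400/40% of 20% HP-β-CD in water. Five mice per arm. Daily Giemsa smears from day 7, counting infected cells per 1000 erythrocytes. Body weight tracked. Euthanasia at >50% parasitemia or >15% weight loss. Followed to day 30; cure means no parasitemia at day 30. Survival reported as the day of the longest-surviving mouse.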

With `O=C(NCC1(O)COC1)O[C@@H]1CCC[C@]2(C1)OOC1(O2)C2CC3CC(C2)CC1C3` (stereo not given in full) as the compound, how does the Survival read?
Its Survival is 6 days.

With `NC1(CNC(=O)O[C@@H]2CCC[C@]3(C2)OOC2(O3)C3CC4CC(C3)CC2C4)CCC1` (stereo not given in full) as the compound, how does the Survival read?
Its Survival is 13 days.

With `CC1(O)CN(C(=O)O[C@@H]2CCC[C@]3(C2)OOC2(O3)C3CC4CC(C3)CC2C4)C1` (stereo not given in full) as the compound, how does the Survival read?
Its Survival is 7 days.

For `NC1(CNC(=O)O[C@H]2CCC[C@@]3(C2)OOC2(O3)C3CC4CC(C3)CC2C4)CC1` (stereo not given in full), which Survival is on record?
The Survival was 11 days.

Which Survival does the source give for `O=C(O[C@@H]1CCC[C@]2(C1)OOC1(O2)C2CC3CC(C2)CC1C3)N1CC(O)(C(F)(F)F)C1` (stereo not given in full) here?
Its Survival is 9 days.

With `N=S(=O)(CCNC(=O)O[C@H]1CCC[C@@]2(C1)OOC1(O2)C2CC3CC(C2)CC1C3)C1CC1` (stereo not given in full) as the compound, how does the Survival read?
The Survival was 6 days.

Which Survival does the source give for `NC1CCN(C(=O)O[C@H]2CCC[C@@]3(C2)OOC2(O3)C3CC4CC(C3)CC2C4)CC1` (stereo not given in full) here?
The Survival was 11 days.

For `CC1(O)CN(C(=O)O[C@H]2CCC[C@@]3(C2)OOC2(O3)C3CC4CC(C3)CC2C4)C1` (stereo not given in full), which Survival is on record?
Its Survival is 4 days.

For `NC1(CNC(=O)O[C@@H]2CCC[C@]3(C2)OOC2(O3)C3CC4CC(C3)CC2C4)COC1` (stereo not given in full), which Survival is on record?
Its Survival is 8 days.

Which Survival does the source give for `NC1(CNC(=O)O[C@H]2CCC[C@@]3(C2)OOC2(O3)C3CC4CC(C3)CC2C4)CCCC1` (stereo not given in full) here?
Its Survival is 14 days.

Test system: Plasmodium berghei
Assay: Antiplasmodial activity against Plasmodium berghei infected in female Swiss Webster mouse model assessed as survival at 20 mg/kg, po […]
Format: functional
Details: not given
In short: as §1

Which Survival does the source give for “(S,S)-dispiro[adamantane-2,3'-[1,2,4]trioxolane-5',1''-cyclohexan]-3''-yl-piperidine-1-carboxylate” here?
Its Survival is 7 days.

Test system: not listed separately
Assay: Metabolic stability in human liver microsomes assessed as intrinsic clearance
Format: ADME, Microsome
Details: liver microsomes, read-out: CLH

Which microsomal CLint does the source give for `NC1CCN(C(=O)O[C@H]2CCC[C@@]3(C2)OOC2(O3)C3CC4CC(C3)CC2C4)CC1` (stereo not given in full) here?
Its microsomal CLint is 11.8 µL/min/mg.

Same assay, conditions: microsomes

With `O=C(NCC1(O)COC1)O[C@@H]1CCC[C@]2(C1)OOC1(O2)C2CC3CC(C2)CC1C3` (stereo not given in full) as the compound, how does the microsomal intrinsic clearance read?
Its microsomal intrinsic clearance is 76.2 µL/min/mg.

For `NC1(CNC(=O)O[C@@H]2CCC[C@]3(C2)OOC2(O3)C3CC4CC(C3)CC2C4)CCC1` (stereo not given in full), which microsomal intrinsic clearance is on record?
The microsomal intrinsic clearance was 37.4 µL/min/mg.

For `NC1(CNC(=O)O[C@H]2CCC[C@@]3(C2)OOC2(O3)C3CC4CC(C3)CC2C4)CC1` (stereo not given in full), which microsomal intrinsic clearance is on record?
Its microsomal intrinsic clearance is 37.4 µL/min/mg.

Which microsomal intrinsic clearance does the source give for `O=C(O[C@@H]1CCC[C@]2(C1)OOC1(O2)C2CC3CC(C2)CC1C3)N1CC(O)(C(F)(F)F)C1` (stereo not given in full) here?
Its microsomal intrinsic clearance is 234 µL/min/mg.

For `N=S(=O)(CCNC(=O)O[C@H]1CCC[C@@]2(C1)OOC1(O2)C2CC3CC(C2)CC1C3)C1CC1` (stereo not given in full), which microsomal intrinsic clearance is on record?
The microsomal intrinsic clearance was 450 µL/min/mg.

With `NC1(CNC(=O)O[C@@H]2CCC[C@]3(C2)OOC2(O3)C3CC4CC(C3)CC2C4)COC1` (stereo not given in full) as the compound, how does the microsomal intrinsic clearance read?
The microsomal intrinsic clearance was 23.4 µL/min/mg.

Which microsomal intrinsic clearance does the source give for `NC1(CNC(=O)O[C@H]2CCC[C@@]3(C2)OOC2(O3)C3CC4CC(C3)CC2C4)CCCC1` (stereo not given in full) here?
Its microsomal intrinsic clearance is 25.3 µL/min/mg.

For `CCC1(O)CN(C(=O)O[C@@H]2CCC[C@]3(C2)OOC2(O3)C3CC4CC(C3)CC2C4)C1` (stereo not given in full), which microsomal intrinsic clearance is on record?
Its microsomal intrinsic clearance is 480 µL/min/mg.

With `CS(=N)(=O)C1CN(C(=O)O[C@H]2CCC[C@@]3(C2)OOC2(O3)C3CC4CC(C3)CC2C4)C1` (stereo not given in full) as the compound, how does the microsomal intrinsic clearance read?
The microsomal intrinsic clearance was 431 µL/min/mg.

Test system: Plasmodium berghei
Assay: Antiplasmodial activity against Plasmodium berghei infected in female Swiss Webster mouse model assessed as cure rate at 40 mg/kg, po measured upto 30 days relative to control
Format: functional
Details: time <= 30 day

Which Activity does the source give for `NCC1CCN(C(=O)O[C@@H]2CCC[C@]3(C2)OOC2(O3)C3CC4CC(C3)CC2C4)CC1` (stereo not given in full) here?
The Activity was 20%.

With `NCCC1CCN(C(=O)O[C@@H]2CCC[C@]3(C2)OOC2(O3)C3CC4CC(C3)CC2C4)CC1` (stereo not given in full) as the compound, how does the Activity read?
Its Activity is 20%.

Test system: Plasmodium berghei
Assay: Antiplasmodial activity against Plasmodium berghei infected in female Swiss Webster mouse model assessed as survival at 20 mg/kg, po administered once daily for 1 day
Details: not given

For `NC1(CNC(=O)O[C@H]2CCC[C@@]3(C2)OOC2(O3)C3CC4CC(C3)CC2C4)CC1` (stereo not given in full), which Survival is on record?
Its Survival is 11 days.

For `NC1CCN(C(=O)O[C@H]2CCC[C@@]3(C2)OOC2(O3)C3CC4CC(C3)CC2C4)CC1` (stereo not given in full), which Survival is on record?
Its Survival is 9 days.

For `NC1(CNC(=O)O[C@@H]2CCC[C@]3(C2)OOC2(O3)C3CC4CC(C3)CC2C4)COC1` (stereo not given in full), which Survival is on record?
Its Survival is 7 days.

Test system: not listed separately
Assay: Toxicity in female Swiss Webster mouse infected with Plasmodium berghei assessed as drug tolerance at 10 mg/kg, po administered once daily for 2 days and measured upto 30 days
Format: organism-based
Details: in vivo, 720 h, time 30 day
In short: as §1

Which Activity does the source give for `O=C(NCC1(O)COC1)O[C@@H]1CCC[C@]2(C1)OOC1(O2)C2CC3CC(C2)CC1C3` (stereo not given in full) here?
Its Activity is “Non-Toxic”.

Which Activity does the source give for `NC1(CNC(=O)O[C@@H]2CCC[C@]3(C2)OOC2(O3)C3CC4CC(C3)CC2C4)CCC1` (stereo not given in full) here?
Its Activity is “Non-Toxic”.

For `CC1(O)CN(C(=O)O[C@@H]2CCC[C@]3(C2)OOC2(O3)C3CC4CC(C3)CC2C4)C1` (stereo not given in full), which Activity is on record?
The Activity was “Non-Toxic”.

With `NC1(CNC(=O)O[C@H]2CCC[C@@]3(C2)OOC2(O3)C3CC4CC(C3)CC2C4)CC1` (stereo not given in full) as the compound, how does the Activity read?
Its Activity is “Non-Toxic”.

With `O=C(O[C@@H]1CCC[C@]2(C1)OOC1(O2)C2CC3CC(C2)CC1C3)N1CC(O)(C(F)(F)F)C1` (stereo not given in full) as the compound, how does the Activity read?
The Activity was “Non-Toxic”.

For `N=S(=O)(CCNC(=O)O[C@H]1CCC[C@@]2(C1)OOC1(O2)C2CC3CC(C2)CC1C3)C1CC1` (stereo not given in full), which Activity is on record?
Its Activity is “Non-Toxic”.

For `NC1CCN(C(=O)O[C@H]2CCC[C@@]3(C2)OOC2(O3)C3CC4CC(C3)CC2C4)CC1` (stereo not given in full), which Activity is on record?
Its Activity is “Non-Toxic”.

For `CC1(O)CN(C(=O)O[C@H]2CCC[C@@]3(C2)OOC2(O3)C3CC4CC(C3)CC2C4)C1` (stereo not given in full), which Activity is on record?
Its Activity is “Non-Toxic”.

For `NC1(CNC(=O)O[C@@H]2CCC[C@]3(C2)OOC2(O3)C3CC4CC(C3)CC2C4)COC1` (stereo not given in full), which Activity is on record?
Its Activity is “Non-Toxic”.

Which Activity does the source give for `NC1(CNC(=O)O[C@H]2CCC[C@@]3(C2)OOC2(O3)C3CC4CC(C3)CC2C4)CCCC1` (stereo not given in full) here?
Its Activity is “Non-Toxic”.

Test system: not listed separately
Assay: Toxicity in female Swiss Webster mouse infected with Plasmodium berghei assessed as drug tolerance at 20 mg/kg, […]
Format: organism-based
Details: in vivo, po

For `NC1(CNC(=O)O[C@H]2CCC[C@@]3(C2)OOC2(O3)C3CC4CC(C3)CC2C4)CC1` (stereo not given in full), which Activity is on record?
Its Activity is “Non-Toxic”.

With `NC1CCN(C(=O)O[C@H]2CCC[C@@]3(C2)OOC2(O3)C3CC4CC(C3)CC2C4)CC1` (stereo not given in full) as the compound, how does the Activity read?
Its Activity is “Non-Toxic”.

Which Activity does the source give for `NC1(CNC(=O)O[C@@H]2CCC[C@]3(C2)OOC2(O3)C3CC4CC(C3)CC2C4)COC1` (stereo not given in full) here?
Its Activity is “Non-Toxic”.
